The nature of assay [1]: OD615 S. cerevisiae growth inhibition, permissive medium, pilot counter-assay, permissive growth control for S. cerevisiae lifespan shortening project (AID 705;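 active = growth inhibition above 25% in both replicates, a cutoff set 3 SD above the mean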). Conditions: OD615, 24 h, at 10 µM, active compounds read high. In short, it runs like this:
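System: Engineered DeaD yeast | Buffer or medium: SC raffinose/galactose permissive medium | Incubation: Cells pre-grown 4 h, then 24 h compound exposure, 30 °C humidified | Measured by: Absorbance (optical density) at 615 nm | Read-out: Reduction in yeast growth (OD615)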

A short description of assay [2]: Restrictive medium S. cerevisiae growth inhibition, OD615, pilot screen of yeast lifespan reduction project, restrictive growth control (AID 706;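 active = growth inhibition above a set limit, 3 SD over mean compound inhibition, in both replicates, cut at about 43% in these data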;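 also: modified DeaD lifespan yeast strain shifted to restrictive glucose medium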). Conditions: OD615, 48 h, at 10 µM, active compounds read high. The essentials: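 Material: modified S. cerevisiae; Medium: glucose-based CSMM-D restrictive medium; Compound dosing: one concentration, 10 µM final, 0.25% DMSO; Incubation: 48 h compound exposure at 30 °C; Measured by: OD615.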

The nature of assay [3]: viability gain of MRP-1-high H69AR cells under doxorubicin, pilot screen, MRP-1 activator project, CellTiter-Glo, duplicate (AID 807).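 Also: compound pretreatment 18-22 h then 72 h combined with doxorubicin; 0% = doxorubicin alone and 100% = vehicle without doxorubicin.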 As to conditions: H69AR viability with doxorubicin, CellTiter-Glo luminescence; at 10 µM; active compounds read high.
Assay [4] can be described thus: growth suppression of beta-catenin knockout HCT116, pilot screen, human colon tumor cells (AID 823;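 active = cell viability at or below a set limit in both duplicate runs, the limit being the all-compound median minus 4 SD, cut at about 23% in these data, passing the limit was not always enough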;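 also: 0% = wells killed by 20 µM Hyamine and 100% = untreated DMSO cell wells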). As to conditions: CellTiter-Glo, 60 h, at 10 µM, active compounds read low.
Assay [5] is described as follows: inhibitors of the yeast RAM network, pilot screen, dse1pr::URA3 reporter, 5-FOA selection (AID 869;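 active = inhibition over a set limit, the all-compound mean plus 3 SD, in both replicate runs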;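 also: 0% = DMSO wells with no growth and 100% = 10 µM 1-NA-PP1 with full growth; RAM network block rescues cells from 5-FOA so hits raise OD615 growth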). Conditions: S. cerevisiae dse1pr::URA3 5-FOA growth, OD615, 2 d; at 10 µM; active compounds read high; strain carries analog-sensitive mutant Cbk1 kinase.
Assay [6] can be described thus: RAM signaling pathway blockade in yeast – S. cerevisiae, Pdr1DBD-CYC8 efflux-inhibited sensitized strain, primary screen (AID 1298;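 active = RAM network inhibition above 8.4% in each of two replicates, 3 SD over the compound average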;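 also: 0% = DMSO untreated cells without growth and 100% = 10 µM 1-NA-PP1 full growth; higher means more yeast growth rescued from 5-FOA killing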). Conditions: S. cerevisiae cbk1-as DSE1-URA3 strain, 5-FOA growth OD615, 2 d; at 50 µM; active compounds read high.

A number with no mark means an inactive call. Records with an inconclusive call do not appear. Activity calls are given as the source filed them.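 The calls were made as follows, unless noted: active = viability increase at or above a cutoff of the median across tested compounds plus 3 SD (cut at about 8.5% in these data, passing the limit was not always enough); inconclusive = some gains above the cutoff, reason not given; inactive = the rest.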

With `Cc1ccc(Cn2c(Sc3nccc(C)n3)nc3c2c(=O)[nH]c(=O)n3C)cc1`, the growth inhibition was -22.6% in assay [1] and 2.41% in assay [2]. For the same molecule, the viability increase in assay [3] is -2.6%. In addition, the viability in assay [4] was 83.5%. Besides, in assay [5], the inhibition was 2.89%. Besides, the RAM network inhibition in assay [6] was 3.29%.
For `CCCCCCn1c(SCC(=O)c2ccccc2)nc2c1c(=O)[nH]c(=O)n2C`, the growth inhibition in assay [1] was -4.82%; in assay [2], 42.6% (active). Besides, the viability increase in assay [3] is -7.17%. In addition, the viability in assay [4] was 53%. Further, the inhibition in assay [5] is 2.08%. The RAM network inhibition in assay [6] was 6.13%.
As for `Cc1ccc2nc(NC3=NCN(Cc4ccco4)CN3)nc(C)c2c1`, the figures for the growth inhibition in assay [1] and in assay [2] were -1.68% and -0.67%, respectively. In addition, the viability increase in assay [3] was -7.05%. Moreover, in assay [4], the viability was 27.2%. Also, the inhibition in assay [5] was -0.585%. For the same molecule, the RAM network inhibition in assay [6] was -1.94%.
`O=c1[nH]n(-c2ncnc3c2cnn3-c2ccccc2)c(=O)c2ccccc12`: the growth inhibition was -3.32% in assay [1] and 13.1% in assay [2]. The viability increase in assay [3] was -2.9%. The viability in assay [4] was 101%. Besides, the inhibition in assay [5] was 1.52%. The RAM network inhibition in assay [6] is 2.07%.
Turning to `O=C1CC(c2ccccc2)n2nc(N3C(=O)CCC3=O)nc2N1` (stereo not given), the growth inhibition was -8.97% in assay [1] and 1.75% in assay [2]. Besides, the viability increase in assay [3] is -0.15%. The viability in assay [4] was 97.9%. In addition, the inhibition in assay [5] was 1.32%. In addition, in assay [6], the RAM network inhibition is 3.53%.
As for `COC(=O)c1ccc(NCC(=O)c2ccccc2)cc1`, the growth inhibition in assay [1] is -7.25%; in assay [2], -4.05%. In addition, in assay [3], the viability increase is -4.87%. Further, the viability in assay [4] is 99.3%. Further, the inhibition in assay [5] is 1.83%. The RAM network inhibition in assay [6] is 3.96%.
Turning to `CSc1nc(N(CCO)CCO)c2sc3nc(-c4ccco4)c4c(c3c2n1)CCC4`, the values for the growth inhibition in assay [1] and in assay [2] were -1.82% and 8.15%, respectively. In addition, the viability increase in assay [3] is -4.84%. Also, the viability in assay [4] was 93.9%. For the same molecule, the inhibition in assay [5] was 2.71%. Also, in assay [6], the RAM network inhibition is 8.3%.
For `CCCc1nc2n[nH]c(N)c2c2c1CCC2`, the growth inhibition in assay [1] is -24.2%; in assay [2], -12.6%. The viability increase in assay [3] is -5.25%. Also, the viability in assay [4] was 92%. Also, the inhibition in assay [5] is 0.825%. Besides, the RAM network inhibition in assay [6] is 0.57%.
In the case of `CN1CCc2c(sc3nc(SCC(=O)N4CCOCC4)nc(N)c23)C1`, the results for the growth inhibition in assay [1] and in assay [2] were -4.38% and 0.52%, respectively. Moreover, the viability increase in assay [3] is -4.4%. Moreover, the viability in assay [4] is 95.1%. For the same molecule, in assay [5], the inhibition is 0.215%. Moreover, in assay [6], the RAM network inhibition was 5.05%.
`O=c1[nH]c2ccc(S(=O)(=O)NCc3ccccn3)cc2s1`: the growth inhibition was -13.7% in assay [1] and 2.04% in assay [2]. In addition, the viability increase in assay [3] was -1.44%. Besides, the viability in assay [4] was 95.8%. In assay [5], the inhibition is 1.35%. Further, the RAM network inhibition in assay [6] was 6.28%.
For the molecule `Cn1c(/C(C#N)=C2/CCCCCN2)nc2ccccc21`, the results for the growth inhibition in assay [1] and in assay [2] were -8.98% and -2.55%, respectively. The viability increase in assay [3] is -2.4%. Also, the viability in assay [4] was 89.6%. For the same molecule, the inhibition in assay [5] was 0.395%. Moreover, the RAM network inhibition in assay [6] was 1.35%.
Turning to `CSc1nc(SCC(=O)NCc2ccco2)c2c3c(sc2n1)COC(C)(C)C3`, the growth inhibition in assay [1] is -11.7%; in assay [2], -6.08%. In addition, the viability increase in assay [3] is -8.04%. In addition, the viability in assay [4] was 33.9%. Moreover, the inhibition in assay [5] was 2.8%. In addition, the RAM network inhibition in assay [6] was 7.62%.
Consider `CCC1CCCCN1C(=O)CSc1nc2c([nH]c3ccccc32)c(=O)n1C` (stereo not given), for which the growth inhibition is -5.5% in assay [1] and -4.4% in assay [2]. In assay [3], the viability increase is -8.15%. The viability in assay [4] is 55.7%. Further, the inhibition in assay [5] is 1.36%. Also, the RAM network inhibition in assay [6] was 3.27%.
For the molecule `CCn1c(=O)cc(C(=O)OC)sc1=Nc1ccc(F)c(F)c1`, the growth inhibition was 1.93% in assay [1] and -8.74% in assay [2]. In addition, the viability increase in assay [3] was -8.26%. Besides, the viability in assay [4] was 18.6% (active). In addition, in assay [5], the inhibition was 1.11%. Moreover, the RAM network inhibition in assay [6] is 7.21%.
Turning to `CCSc1oc(-c2ccco2)nc1S(=O)(=O)c1ccc(F)cc1`, the growth inhibition in assay [1] was -15.7%; in assay [2], -4.69%. Besides, the viability increase in assay [3] is -3.11%. In addition, the viability in assay [4] was 79%. The inhibition in assay [5] was 0.335%. Besides, the RAM network inhibition in assay [6] was 5.09%.
Consider `COc1cc2[nH]c(=O)n(CCC(=O)N3CCN(c4cccc(C)c4C)CC3)c(=O)c2cc1OC`, for which the growth inhibition in assay [1] was 2.25%; in assay [2], -5.83%. Moreover, the viability increase in assay [3] was -5.18%. In addition, the viability in assay [4] is 84.2%. Moreover, in assay [5], the inhibition is 0.615%. Also, the RAM network inhibition in assay [6] is 5.67%.
Turning to `CCCn1c(CNC(=O)Cc2ccccc2)nc2ccccc21`, the growth inhibition is 4.79% in assay [1] and 4.86% in assay [2]. In addition, the viability increase in assay [3] is -0.37%. For the same molecule, in assay [4], the viability is 106%. The inhibition in assay [5] is 2.26%. The RAM network inhibition in assay [6] was 2.59%.
Turning to `Clc1nc2sccn2c1/C=N/n1cnc2ccccc21`, the growth inhibition was 19.9% in assay [1] and 33.8% in assay [2]. In assay [3], the viability increase was -6.14%. The viability in assay [4] is 94.7%. In addition, the inhibition in assay [5] was 0.675%. Further, the RAM network inhibition in assay [6] was 2.34%.
Regarding `COc1ccccc1N1CCN(CC(=O)Nc2cc(C)nn2-c2nc(C)cc(C)n2)CC1`, the growth inhibition in assay [1] was -5.77%; in assay [2], -18.8%. Also, the viability increase in assay [3] is -7.06%. The viability in assay [4] is 19.6% (active). For the same molecule, the inhibition in assay [5] was 1.77%. Moreover, the RAM network inhibition in assay [6] was 6.51%.
Regarding `Cc1ccc(C(=O)N2CCN(C)CC2)cc1S(=O)(=O)N1CCCCC1`, the growth inhibition in assay [1] was 0.05%; in assay [2], -11.5%. Besides, the viability increase in assay [3] is -2.65%. Also, the viability in assay [4] is 90.1%. In addition, the inhibition in assay [5] was 1.31%. Besides, the RAM network inhibition in assay [6] was 0.57%.

For the origin of these results see PubChem BioAssay.
